# From PubChem BioAssay
# This is one part of a sample in which hits are shown more often than they occur.
# T cruzi repl: T. cruzi replication inhibition; T. cruzi beta-gal in NIH3T3, luminescence, 90 h; inhibition, % (test concentration not listed); 300,000 tested, 1.4% active; AID 1885;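 active = mean inhibition across valid replicates above about 55%, limit read from the data; inconclusive = mean below that limit but half or more replicates reach it; inactive = mean below it, under half of replicates reach it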;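 also: signal also drops with host cell toxicity which is not excluded here; higher percent means less beta-gal luminescence so fewer parasites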
#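 System – NIH/3T3 host cells with β-galactosidase reporter T. cruzi · Doses – single 50 nL compound addition per well in DMSO · Reagent – 5000 T. cruzi trypomastigotes/well · Medium – Low-serum DMEM with 2% FBS · Timing – ≥90 h infection period, 3 h prior cell attachment · Evaluation – parasite load inhibition, % · Technique – GalScreen luminescence, 60 min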
# Calb FLC: affects C. albicans growth with fluconazole | AID 1979 | 300,000 tested, 0.57% active | growth inhibition, % (test concentration not listed) | C. albicans CaCi-2 + fluconazole, Alamar Blue growth, 48 h;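 active = growth inhibition above about 58% in most replicates, limit read from the data, passing the limit was not always enough; inconclusive = exactly half the replicates above a set limit; inactive = most replicates below a set limit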;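 also: all wells also contain fluconazole at 8 µg/ml as a sub-toxic cotreatment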
# NALP1 yeast inh: inhibitors of NALP1 inflammasome in yeast | inhibition, % at 10 µM | S. cerevisiae NALP1/ASC/caspase-1 growth, X-gal OD620, 72 h | 280,000 tested, 0.61% active; in the data active = inhibition mostly above about 24%, no sharp cut-off; inactive = mostly below about 32%
# L major viab: inhibitors of Leishmania major promastigote growth; inhibition, % at 10 µM; Leishmania major promastigotes, resazurin fluorescence viability; 200,000 tested, 9% active; in the data active = inhibition above about 50%;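 also: promastigotes grown with compound for 44 hours at 28 °C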
# NLRP3 yeast inh: inhibitors of NALP3 inflammasome in yeast | Yeast reconstituted NLRP3/ASC/caspase-1, beta-gal luminescence, 24 h | inhibition, % at 10 µM | 330,000 tested, 0.39% active;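 active = inhibition of 50% or more; inactive = inhibition below 50%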
# PolyA inh: blocks polyadenylation in yeast reporter cells | S. cerevisiae SKY197-pL101 polyadenylation reporter, beta-gal luminescence; efflux-impaired pdr1/pdr3 knockout yeast; score 100 = 6 SD above DMSO | activity score, % at 12 µM | 300,000 tested, 0.02% active | AID 1875;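 active = lowest replicate activity score at least 50, where 100 means six control SD above control mean; inconclusive = lowest score under 50 but half or more replicates reach 50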;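 also: yeast exposed to compound for 9 h at 30 °C; higher score means more reporter readthrough which indicates perturbed polyadenylation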
# Numbers stand for hits; . = inactive; ? = inconclusive; / = no result shown.
SMILES,T cruzi repl,Calb FLC,NALP1 yeast inh,L major viab,NLRP3 yeast inh,PolyA inh
CCCCNC(=S)N1CCn2cccc2C1c1cccnc1 (stereo unspecified),65,.,.,92,.,.
CN1CCN(Cc2ccc3ccccc3c2)CC1,.,.,.,/,.,.
CN(C)CCOC(=O)c1cn(Cc2ccccc2)c2ccccc12,.,.,.,100,.,.
CCN1CCN(C(=O)Cc2c(C)n(C(=O)c3ccc(Cl)cc3)c3ccc(OC)cc23)CC1,.,.,.,98.3,.,.
COc1cc(CC2(CCc3ccncc3)C(=O)NC(=O)NC2=O)cc(OC)c1OC,.,.,.,.,.,.
CCOC(=O)C1CCN(/C=C2/C(=O)NC(=S)N(c3cccc(OC)c3)C2=O)CC1,.,.,.,.,.,.
O=c1c2ccccc2[nH]c(=S)n1-c1ccc(Br)cc1,.,.,33.4,.,.,.
COc1ccc(C(=O)OC2C[C@H]3CC[C@H](C2)N3C)cc1OC (stereo partly specified),/,/,/,/,.,/
Oc1ccc(Cl)cc1CN1CCN(Cc2ccccc2)CC1,.,.,.,63,.,.
COC(=O)C[C@]1(C(=O)OC)CN(C#N)N(c2ccc(Cl)cc2)C12c1ccccc1-c1ccccc12,.,.,.,100,.,.
CC(=O)OC1N=C(c2ccccc2)c2ccccc2NC1=O (stereo unspecified),.,.,.,.,.,.
CCC(C)C(=O)N[C@@H](c1ccccc1)[C@@H](O)C(=O)O[C@H]1C[C@@]2(O)[C@@H](OC(=O)c3ccccc3)C3[C@](C)(C(=O)[C@H](OC(C)=O)C(=C1C)C2(C)C)[C@@H](O)C[C@H]1OC[C@@]31OC(C)=O (stereo partly specified),57.0,.,.,/,.,.
CNC(C(=O)c1ccccc1)C(OC(C)=O)c1cccc([N+](=O)[O-])c1 (stereo unspecified),.,.,.,/,.,.
CCC(=NCCC(c1ccccc1)c1ccccc1)c1c(O)[nH]c(=O)[nH]c1=O,.,.,.,71.8,.,.
O=P1(NCCCn2cc[n+](Cc3nc4ccccc4[nH]3)c2)C=C(c2ccccc2)OC(c2ccccc2)=C1,.,.,/,/,.,.
Cc1cc(C)c(N=Cc2c(O)[nH]c(=O)[nH]c2=O)c(C)c1,.,.,.,/,.,.
O=C(COc1ccc(Cl)cc1)N1CCN(C/C=C/c2ccccc2)CC1,.,.,.,89,.,.
CC1CCCC(C)N1/N=C/c1c[nH]c2ccc(Br)cc12 (stereo unspecified),.,.,65,.,.,.
COc1cc2c(cc1OC)-c1c(OC)c(OC)c(OC)c3ccnc(c13)C2=O,.,.,.,78,.,.
CN1C(C(=O)N2CCC3(CC2)OCCO3)=CC(c2ccc(F)cc2)=NS1(=O)=O,.,.,.,/,.,.
COc1ccc(C(O)c2cc(OC)ccc2OP(=O)(N(C)C)N(C)C)cc1 (stereo unspecified),.,.,.,.,.,.
Cc1cccc(CN2CCN(Cc3ccc(Cl)cc3)CC2)c1,.,.,.,89,.,.
C/C(O)=C(\C#N)C(=O)Nc1cc(Br)ccc1Br,/,/,/,/,.,/
CCCCCCOc1ccc(CN2CCN(C)CC2)cc1,68,.,.,100,.,.
Cc1cccc(N2CCc3c2nc2ccccc2c3N)c1,.,?,.,93.8,.,.
SMILES,T cruzi repl,Calb FLC,NALP1 yeast inh,L major viab,NLRP3 yeast inh,PolyA inh
CCCCN(Cc1ccccc1)C1CCN(CCc2ccccc2)CC1,.,.,48,91,.,.
O=C(O)CNC1c2ccccc2CSc2ccccc21 (stereo unspecified),.,.,/,/,.,.
Cc1ccc(NC2=NCCCS2)cc1Cl,.,.,.,/,.,.
CNC(=O)O/N=C/c1nn(C(=O)C(C)(C)C)cc1Br,.,.,.,/,.,.
COC(=O)C1=CO[C@@H](C)[C@@H]2CN3CC[C@@]4(C(=O)Nc5ccccc54)[C@@H]3C[C@H]12,.,.,.,.,.,.
CCc1cc2c(N3CCN(C)CC3)ncnc2s1,.,.,.,73,.,.
Cc1ccc(C(=O)n2cc(CCN3CCS(=O)(=O)CC3)c3ccccc32)cc1,.,.,.,.,.,.
CC(=O)OC1N=C(c2ccccc2)c2cc(C)ccc2NC1=O (stereo unspecified),/,.,.,75,.,.
CCCCCn1c(=O)c(C(=O)Nc2ccncc2)c(O)c2ccccc21,/,/,.,/,/,/
O=c1[nH]c(=S)n(Cc2ccc(F)cc2)c(O)c1/C=N/N1CCCCCC1,.,.,46,.,.,.
Cc1ccc(C(O)(c2ccc(C)c(C)c2)C2CN3CCC2CC3)cc1C (stereo unspecified),.,.,.,/,.,.
COc1ccc(S(=O)(=O)N2CC3CC(C2)c2cccc(=O)n2C3)cc1 (stereo unspecified),.,.,.,.,.,.
Cc1[nH]n(-c2ccccc2)c(=O)c1C(c1ccc([N+](=O)[O-])cc1)c1c(C)[nH]n(-c2ccccc2)c1=O,.,.,.,62,.,.
CCOC(=O)C1CCN(/C=C2/C(=O)NC(=O)N(c3cccc(C)c3C)C2=O)CC1,.,.,.,54.4,.,.
COc1ccc(CN2CCN(Cc3ccccc3OC)CC2)cc1,.,.,.,/,.,.
C=C(C)[C@@]12OC3(c4ccccc4)O[C@@H]1C1[C@@H]4O[C@]4(CO)[C@@H](O)[C@]4(O)C(=O)C(C)=C[C@H]4[C@@]1(O3)[C@H](C)[C@H]2OC(=O)/C=C/C=C/c1ccccc1 (stereo partly specified),57,.,/,/,.,.
COc1ccc(C2=CC(c3ccc(OC)c(OC)c3)c3c(c4ccccc4oc3=O)O2)cc1OC (stereo unspecified),.,.,.,/,.,.
c1ccc2c(CN3CCCCCC3)c[nH]c2c1,.,.,.,56.6,.,.
C[C@H]1[C@@H](c2ccccc2)O[C@@H](c2ccccc2Br)N1C,.,.,/,/,.,.
N#C/C(=C(/O)c1ccc(S(=O)(=O)N(CCCl)CCCl)cc1)c1nc2ccccc2[nH]1,.,.,/,/,.,.
Cn1cnc([N+](=O)[O-])c1Sc1ccc([N+](=O)[O-])cc1,.,.,.,84,.,.
OC1(c2cccnc2)CC2CCC(C1)N2Cc1nnnn1Cc1ccccc1 (stereo unspecified),.,.,.,.,.,.
CCC(=O)c1cn(Cc2ccccc2)c2ccccc12,.,.,.,.,.,.
C[n+]1c(-c2ccccc2)c2cc(N)ccc2c2ccc(N)cc21,62,93,.,/,.,.
O=[N+]([O-])c1ccc(N2CCNCC2)cc1N1CCCCC1,.,.,.,75.8,.,.
Cc1cccc(CN2CCN(c3ccc(Cl)cc3)CC2)c1,.,.,.,.,.,.
Cc1ccc(CN2C(=O)NC(=O)C3(Cc4c(nc5ccccn5c4=O)N4CCCCCC43)C2=O)cc1 (stereo unspecified),.,.,.,84.5,.,.
